An excerpt weighted towards active compounds, which were near 2.9% of everything screened.
ATG4B inh – ATG4B protease inhibitors, primary screen, biochemical, fluorescence, uHTS; Cysteine protease ATG4B (Homo sapiens), Q9Y4P1; ATG4B cleavage of LC3-PLA2, NBD-HPC fluorescence, 1 h; inhibition, % at 8.33 µM; hit rate 0.51% among 340,000; AID 504462, 2011; in the data active = inhibition above about 40%
ABHD4 inh – ABHD4 inhibitors, primary screen, biochemical, fluorescence polarization, mouse | purified mABHD4, FP-Rh probe fluorescence polarization | inhibition, % at 8.92 µM | hit rate 0.54% among 370,000;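 active = inhibition exceeding the mean over every tested compound plus 3 SD, cut at about 30% in these data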
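Assay system: wild-type mouse ABHD4 protein; compound: single nominal dose of 8.92 µM, 0.89% DMSO final; schedule: 45 min + 60 min at 25 °C; measured by: FP readout, ex 525 nm / em 598 nm; evaluation: % inhibition of FP-Rh probe binding versus controls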
TCR CD3 inh – inhibitors of human TCR-CD3 interaction, primary screen, biochemical, fluorescence, TAMRA-labeled TCR probe | hit rate 0.37% among 360,000 | inhibition, % at 9.4 µM | AID 651800, 2012; in the data active = inhibition above about 19%;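 also: recombinant mutant TCR 2C K166C tagged with TAMRA read by polarization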
HTRA1 inh – HTRA1 serine protease inhibitors, primary screen, biochemical, fluorescence polarization, HTS; hit rate 0.5% among 340,000; inhibition, % at 5.96 µM; recombinant HTRA1, FP-rhodamine activity-based probe; in the data active = inhibition above about 36%
SIAE inh – human SIAE inhibitors, primary screen, biochemical, fluorescence polarization, FP-Rh probe, 1536-well HTS. hit rate 0.69% among 370,000. Sialate O-acetylesterase (Homo sapiens), Q9HAT2. SIAE FP-Rh probe binding. inhibition, % at 9.66 µM;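 active = inhibition above a cutoff: mean of compounds within the control limits plus 3 SD of those, cut at about 17% in these data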
PRMT1 inh – PRMT1 methyltransferase inhibitors, primary screen, biochemical, fluorescence polarization | Protein arginine N-methyltransferase 1 (Homo sapiens), Q99873 | inhibition, % at 2.79 µM | recombinant PRMT1, activity-based probe fluorescence polarization | AID 652257, 2013 | hit rate 1.3% among 370,000;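 active = inhibition above about 21% made by adding two undisclosed values, limit read from the data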
Target sequence (Q99873 whole entry, looked up): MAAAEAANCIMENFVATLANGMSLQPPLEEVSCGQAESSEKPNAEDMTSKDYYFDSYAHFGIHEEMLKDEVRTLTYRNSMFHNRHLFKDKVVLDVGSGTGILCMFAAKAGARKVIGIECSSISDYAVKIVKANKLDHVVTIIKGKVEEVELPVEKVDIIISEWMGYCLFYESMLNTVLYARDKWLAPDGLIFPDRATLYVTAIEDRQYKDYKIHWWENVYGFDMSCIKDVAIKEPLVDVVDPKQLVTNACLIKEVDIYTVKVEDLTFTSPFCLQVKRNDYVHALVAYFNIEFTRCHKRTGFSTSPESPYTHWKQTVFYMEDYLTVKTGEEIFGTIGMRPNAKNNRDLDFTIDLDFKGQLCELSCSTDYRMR
PRMT1 inh conf – PRMT1 methyltransferase inhibitors, confirmation, biochemical, fluorescence polarization, triplicate; shares compounds with PRMT1 inh; recombinant His-PRMT1, activity-based probe fluorescence polarization; inhibition, % at 2.79 µM; hit rate 42% among 3,300; AID 687036, 2013;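 active = mean inhibition across replicates above the hit cutoff derived for the earlier primary screen, cut at about 22% in these data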
Large screens that a line does not name were inactive (follow-up assays come after a bar, where shown).

COC(=O)CCC(=O)OC1(C)C(=O)C2=CN(C3CC3)C(c3ccc(OC)cc3)=CC2=C(Br)C1=O (configuration not stated)	none
O=C(Cc1ccccc1)NCC(=O)OCC(=O)c1ccc([N+](=O)[O-])cc1	PRMT1 inh 76 | PRMT1 inh conf 67
COc1ccc(C/C(N)=N/OC(=O)c2cccc([N+](=O)[O-])c2)cc1	PRMT1 inh 45.3 | PRMT1 inh conf inactive
CCOC(=O)c1c(C)[nH]c(O)c1C=Nc1ccc(C(F)(F)F)cc1	HTRA1 inh 62, PRMT1 inh 29 | PRMT1 inh conf inactive
Cc1ccc(NC2=C/C(=N/S(=O)(=O)c3cccs3)c3ccccc3C2=O)cc1	none
CCOC(=O)c1ccc(-n2c(CCC(=O)O)ccc2-c2cccs2)cc1	PRMT1 inh 46.8 | PRMT1 inh conf inactive
O=C(c1ccccc1I)N1CCC(Oc2cccnc2)CC1	none (no result: ATG4B inh, TCR CD3 inh, HTRA1 inh)
C=CCN(CC#CC1=CCCCC1)CC1CC1	none (no result: ATG4B inh, TCR CD3 inh, HTRA1 inh)
c1cc2ccn(CC3CC3)c2cc1-c1ccc2ccn(CC3CC3)c2c1	none (no result: ATG4B inh, TCR CD3 inh, HTRA1 inh)
CCOc1ccc(N2C(=O)CC(NCCc3ccncc3)C2=O)cc1 (configuration not stated)	PRMT1 inh 58 | PRMT1 inh conf inactive
O=C(CCN1CCC(c2ccccc2)C1)c1ccc2c(c1)OCCO2 (configuration not stated)	PRMT1 inh 36 | PRMT1 inh conf inactive
O=C(COC(=O)CNC(=O)c1ccco1)Nc1ncc(Cl)cc1Cl	PRMT1 inh 35 | PRMT1 inh conf inactive
S=c1[nH]nc(COc2ccc(Cl)cc2)n1-c1ccc(Cl)cc1	PRMT1 inh 27.5 | PRMT1 inh conf inactive
CCC[C@H]1[C@@H](NC(=O)c2cccnc2)CC[C@@]23CCCN2C(=O)CCC[C@@H]13	none (no result: ATG4B inh, TCR CD3 inh, HTRA1 inh)
CCOc1ccc(/C=C/C2=Cc3c(sc(NC(=O)CSc4n[nH]c(N)n4)c3C#N)C(C)(C)C2)cc1	PRMT1 inh 33 | PRMT1 inh conf inactive
CC(C)CN1C(=O)N2Cc3ccccc3C2CS1(=O)=O (configuration not stated)	none (no result: ATG4B inh, TCR CD3 inh, HTRA1 inh)
Nc1ccc2cc3ccccc3cc2c1	none
Cc1ccc(CN2CCCCC(NC(=O)C(C)(C)C)C2=O)cc1 (configuration not stated)	none (no result: ATG4B inh, TCR CD3 inh, HTRA1 inh)
CCCCN1CCCOc2cc(Br)ccc2S1(=O)=O	none (no result: ATG4B inh, TCR CD3 inh, HTRA1 inh)
O=C(CCc1ccccc1)N[C@H]1[C@@H](OC(=O)c2cnccn2)CCC[C@@]12C(=O)N(Cc1ccccc1)c1ccccc12	none (no result: ATG4B inh, TCR CD3 inh, HTRA1 inh)
Cc1ccc2[nH]c3nc(N/N=C/c4cccc(O)c4)nnc3c2c1	none
O=C(OC12CCCN(C1)/C(=C/c1cccc(Cl)c1)C2)c1ccc(Cl)cc1 (configuration not stated)	none (no result: ATG4B inh, TCR CD3 inh, HTRA1 inh)
COc1ccccc1C(=O)NCC(c1ccco1)N1CCc2ccccc21 (configuration not stated)	none
O=c1c2ccccc2nc(N2CCN(c3ccccc3)CC2)n1Cc1ccccc1	PRMT1 inh 74 | PRMT1 inh conf inactive
c1coc(-c2nc3c([nH]2)CCc2nonc2-3)c1	PRMT1 inh 72 | PRMT1 inh conf inactive
O=c1c([N+](=O)[O-])c(O)c2ccccc2n1Cc1ccccc1	PRMT1 inh 29 | PRMT1 inh conf inactive
CCc1c(C(=O)Nc2ccccc2)c(C)[nH]c(=S)c1C#N	PRMT1 inh 43 | PRMT1 inh conf 88

Bioassay records deposited in PubChem BioAssay by several laboratories.
